# Measured values taken from ChEMBL document CHEMBL5329164, “Design, synthesis, and evaluation of BTK-targeting PROTACs with optimized bioavailability in vitro and in vivo” (RSC Med Chem, 2023).
# Active and inactive are the calls of the source. The calls are words filed in the database; no cut-off is given here.
# What was measured:
# [1] = target: T1, Protein cereblon/Tyrosine-protein kinase BTK (Homo sapiens) (UniProt Q06187+Q96SW2); test: PROTAC activity at CRBN/ BTK in human Ramos cells assessed as induction of BTK degradation at 100 nM incubated for 24 hrs by immunoblot analysis relative to control; assay type: cell-based
# Method in brief: (§1)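 Ramos cells in supplemented RPMI 1640 were plated at 3×10^5 cells/well and treated with compound for 24 h. Lysates in SDS sample buffer were heated at 100 °C for 15 min and run on 10% SDS-PAGE, then transferred to PVDF. Membranes were probed overnight at 4 °C for BTK, GSPT1 and β-actin.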
# [2] = target: T1, Protein cereblon/Tyrosine-protein kinase BTK (Homo sapiens); test: PROTAC activity at CRBN/ BTK in human DOHH-2 cells assessed as induction of BTK degradation at 1.2 to 300 nM incubated for 24 hrs by immunoblot analysis; assay type: cell-based; conditions: dose 1.2-300 nM
# Method in brief: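 DOHH2 cells were grown in RPMI 1640 with 10% FBS, 1% penicillin-streptomycin, 1% nonessential amino acids and 50 µM 2-mercaptoethanol at 37 °C under 5% CO₂. Cells were treated with compound at various concentrations, lysed in SDS buffer and separated on 10% SDS-PAGE. Blots were transferred to PVDF and probed for BTK, with β-actin as loading control.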
# [3] = Solubility in DMSO:Cremophor EL:1xPBS mixture at 10 mg/ml; assay type: physicochemical
# [4] = Solubility in DMSO:Cremophor EL:1xPBS mixture at 10 mg/ml incubated for 7 days; assay type: physicochemical; conditions: 168 h, time 7 day
# [5] = target: T1, Protein cereblon/Tyrosine-protein kinase BTK (Homo sapiens); test: PROTAC activity at CRBN/ BTK in human Ramos cells assessed as induction of BTK degradation at 300 nM incubated for 24 hrs by immunoblot analysis relative to control; assay type: cell-based; method in brief: as §1
# [6] = Stability in rat liver microsomes assessed as half life at 1 uM preincubated for 10 mins followed by reaction initiation measured upto 60 mins in presence of NADPH; assay type: ADME, Microsome; conditions: time < 70 min
# Method in brief: (§2)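 Compound at 1 μM final was incubated with 0.5 mg/mL mouse, rat, dog, monkey or human liver microsomes in 100 mM PBS, pH 7.4, with 1 mM NADPH at 37 °C after a 10 min preincubation. Reactions were stopped at 0, 5, 15, 30 and 60 min with ice-cold acetonitrile containing tolbutamide. Supernatants were taken for bioanalysis.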
# [7] = Stability in human liver microsomes assessed as intrinsic clearance measured per mg protein at 1 uM preincubated for 10 mins followed by reaction initiation measured upto 60 mins in presence of NADPH; assay type: ADME, Microsome; conditions: time < 70 min, read-out: CLH; method in brief: as §2
# [8] = Tmax in BALB/c mouse at 5 mg/kg, po measured for 24 hrs by LCMS analysis; assay type: ADME, organism-based; conditions: in vivo
# Method in brief: (§3)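 Male Balb/c mice, 9 per group, dosed intragastrically at 5 mg/kg; the same compounds were also given iv at 2 mg/kg. Blood was drawn into EDTA-K2 tubes at 0.25, 0.5, 1, 2, 4, 6, 8 and 24 h. Plasma proteins were precipitated with acetonitrile containing tolbutamide. Quantification was by LC-MS on a C18 column with a formic acid water/acetonitrile gradient.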
# [9] = Apparent permeability across apical to basal side in MDCK-II cells assessed as compound recovery at 10 uM measured for 120 mins by LC-MS/MS analysis; assay type: ADME, cell-based, Canis lupus familiaris; conditions: dog, read-out: Drug recovery
# Method in brief: (§4)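 MDCK monolayers were grown on Transwell inserts (5 x 10^4 cells/cm²) and used at day 5. Compound at 10 μM in HBSS with 10 mM Hepes, pH 7.40, was dosed apically or basolaterally and incubated at 37±1 °C. Receiver and donor samples were taken at 120 min and quantified by LC-MS/MS against an internal standard. Lucifer yellow passage below 1% confirmed monolayer integrity.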
# [10] = Apparent permeability across apical to basal side in MDCK-II cells at 10 uM measured for 120 mins by LC-MS/MS analysis; assay type: ADME, cell-based, Canis lupus familiaris; conditions: dog
# Method in brief: (§5)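 MDCK monolayers were grown on Transwell inserts (5 x 10^4 cells/cm²) and used at day 5. Compound at 10 μM in HBSS with 10 mM Hepes, pH 7.40, was dosed apically or basolaterally and incubated at 37±1 °C. Lucifer yellow passage below 1% confirmed monolayer integrity.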
# [11] = Stability in human liver microsomes assessed as half life at 1 uM preincubated for 10 mins followed by reaction initiation measured upto 60 mins in presence of NADPH; assay type: ADME, Microsome; conditions: time < 70 min; method in brief: as §2
# [12] = Apparent permeability across basal to apical side in MDCK-II cells at 10 uM measured for 120 mins by LC-MS/MS analysis; assay type: ADME, cell-based, Canis lupus familiaris; conditions: dog; method in brief: as §5
# [13] = target: T1, Protein cereblon/Tyrosine-protein kinase BTK (Homo sapiens); test: PROTAC activity at CRBN/ BTK in human Ramos cells assessed as induction of BTK degradation at 30 nM incubated for 24 hrs by immunoblot analysis; assay type: cell-based; method in brief: as §1
# [14] = Apparent volume of distribution in BALB/c mouse at 2 mg/kg, iv measured for 24 hrs by LCMS analysis; assay type: ADME, organism-based; conditions: in vivo, read-out: Vz
# Method in brief: (§6)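 Male Balb/c mice, 9 per group, dosed intravenously at 2 mg/kg. Blood was drawn into EDTA-K2 tubes at 0.083, 0.25, 0.5, 1, 2, 4, 6, 8 and 24 h. Plasma was separated by centrifugation at 2000 g for 10 min and precipitated with acetonitrile containing tolbutamide internal standard. Analysis was by LC-MS on a polar C18 column with a water/acetonitrile 0.1% formic acid gradient.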
# [15] = Stability in monkey liver microsomes assessed as half life at 1 uM preincubated for 10 mins followed by reaction initiation measured upto 60 mins in presence of NADPH; assay type: ADME, Macaca mulatta, Microsome; conditions: rhesus monkey, time < 70 min; method in brief: as §2
# [16] = Stability in dog liver microsomes assessed as intrinsic clearance measured per mg protein at 1 uM preincubated for 10 mins followed by reaction initiation measured upto 60 mins in presence of NADPH; assay type: ADME, Canis lupus familiaris, Microsome; conditions: time < 70 min, read-out: CLH; method in brief: as §2
# [17] = Apparent permeability across basal to apical side in MDCK-II cells assessed as compound recovery at 10 uM measured for 120 mins by LC-MS/MS analysis; assay type: ADME, cell-based, Canis lupus familiaris; conditions: dog, read-out: Drug recovery; method in brief: as §4
# [18] = Oral bioavailability in BALB/c mouse at 5 mg/kg measured for 24 hrs by LCMS analysis; assay type: ADME, organism-based; conditions: in vivo; method in brief: as §3
# [19] = Stability in monkey liver microsomes assessed as intrinsic clearance measured per mg protein at 1 uM preincubated for 10 mins followed by reaction initiation measured upto 60 mins in presence of NADPH; assay type: ADME, Macaca mulatta, Microsome; conditions: rhesus monkey, time < 70 min, read-out: CLH; method in brief: as §2
# [20] = AUClast in BALB/c mouse at 2 mg/kg, iv measured for 24 hrs by LCMS analysis; assay type: ADME, organism-based; parameters: time 24 hrs, dose 2 mg/kg, route iv; conditions: in vivo; method in brief: as §6
# [21] = Clearance in BALB/c mouse at 2 mg/kg, iv measured for 24 hrs by LCMS analysis; assay type: ADME, organism-based; conditions: in vivo; method in brief: as §6
# [22] = Half life in BALB/c mouse at 5 mg/kg, po measured for 24 hrs by LCMS analysis; assay type: ADME, organism-based; conditions: in vivo; method in brief: as §3
# [23] = Stability in mouse liver microsomes assessed as half life at 1 uM preincubated for 10 mins followed by reaction initiation measured upto 60 mins in presence of NADPH; assay type: ADME, Microsome; conditions: time < 70 min; method in brief: as §2
# [24] = Stability in dog liver microsomes assessed as half life at 1 uM preincubated for 10 mins followed by reaction initiation measured upto 60 mins in presence of NADPH; assay type: ADME, Canis lupus familiaris, Microsome; conditions: time < 70 min; method in brief: as §2
# [25] = Stability in mouse liver microsomes assessed as intrinsic clearance measured per mg protein at 1 uM preincubated for 10 mins followed by reaction initiation measured upto 60 mins in presence of NADPH; assay type: ADME, Microsome; conditions: time < 70 min, read-out: CLH; method in brief: as §2
# [26] = Stability in rat liver microsomes assessed as intrinsic clearance measured per mg protein at 1 uM preincubated for 10 mins followed by reaction initiation measured upto 60 mins in presence of NADPH; assay type: ADME, Microsome; conditions: time < 70 min, read-out: CLH; method in brief: as §2
# [27] = AUClast in BALB/c mouse at 5 mg/kg, po measured for 24 hrs by LCMS analysis; assay type: ADME, organism-based; parameters: dose 5 mg/kg, time 24 hrs, route po; conditions: in vivo; method in brief: as §3
# [28] = Half life in BALB/c mouse at 2 mg/kg, iv measured for 24 hrs by LCMS analysis; assay type: ADME, organism-based; conditions: in vivo; method in brief: as §6
# [29] = Cmax in BALB/c mouse at 5 mg/kg, po measured for 24 hrs by LCMS analysis; assay type: ADME, organism-based; parameters: dose 5 mg/kg, time 24 hrs, route po; conditions: in vivo; method in brief: as §3
# [30] = target: T1, Protein cereblon/Tyrosine-protein kinase BTK (Homo sapiens); test: PROTAC activity at CRBN/ BTK in human Ramos cells assessed as induction of BTK degradation at 500 nM incubated for 24 hrs by immunoblot analysis relative to control; assay type: cell-based; method in brief: as §1
# T1 sequence (Q06187 2-659 limits assumed): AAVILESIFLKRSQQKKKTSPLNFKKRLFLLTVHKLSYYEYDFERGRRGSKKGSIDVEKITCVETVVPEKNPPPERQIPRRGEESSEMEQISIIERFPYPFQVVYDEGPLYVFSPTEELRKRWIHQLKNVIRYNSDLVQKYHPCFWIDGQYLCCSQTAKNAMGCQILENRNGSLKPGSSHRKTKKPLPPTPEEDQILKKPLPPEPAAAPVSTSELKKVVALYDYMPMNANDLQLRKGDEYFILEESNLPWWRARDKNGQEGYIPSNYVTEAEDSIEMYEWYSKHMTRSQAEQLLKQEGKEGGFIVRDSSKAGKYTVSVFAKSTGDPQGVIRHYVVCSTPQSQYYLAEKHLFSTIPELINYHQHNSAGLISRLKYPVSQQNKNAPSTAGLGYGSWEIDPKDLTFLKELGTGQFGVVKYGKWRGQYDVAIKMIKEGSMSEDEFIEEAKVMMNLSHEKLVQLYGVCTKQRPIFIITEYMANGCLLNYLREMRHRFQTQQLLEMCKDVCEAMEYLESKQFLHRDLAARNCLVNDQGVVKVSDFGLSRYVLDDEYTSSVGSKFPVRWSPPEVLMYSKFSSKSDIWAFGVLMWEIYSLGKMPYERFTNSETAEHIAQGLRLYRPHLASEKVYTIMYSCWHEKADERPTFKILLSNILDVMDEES
# T1 sequence (Q96SW2 whole entry partner): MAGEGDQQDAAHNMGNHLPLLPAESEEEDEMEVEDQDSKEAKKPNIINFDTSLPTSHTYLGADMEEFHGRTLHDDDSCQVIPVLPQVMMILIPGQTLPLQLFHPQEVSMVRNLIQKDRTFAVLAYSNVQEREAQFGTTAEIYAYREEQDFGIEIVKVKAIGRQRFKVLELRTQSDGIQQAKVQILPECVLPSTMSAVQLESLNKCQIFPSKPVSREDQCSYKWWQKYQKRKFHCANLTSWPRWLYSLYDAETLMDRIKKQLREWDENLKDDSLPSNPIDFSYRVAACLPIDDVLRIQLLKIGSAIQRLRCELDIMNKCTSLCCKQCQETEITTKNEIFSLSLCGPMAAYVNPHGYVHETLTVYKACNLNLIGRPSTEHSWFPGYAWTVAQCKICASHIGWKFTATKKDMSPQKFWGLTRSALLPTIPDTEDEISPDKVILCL
smiles,measurement,setting,value
Nc1ncnc2c1c(-c1ccc(Oc3ccccc3)cc1)nn2[C@@H]1CCCN(C(=O)c2cn(CCOCCOCCOCCCc3cccc4c3CN(C3CCC(=O)NC3=O)C4=O)nn2)C1 (some centres not stated),Activity,[1],28.5%
same,Activity,[2],Active
same,solubility,[3],Insoluble
same,solubility,[4],Insoluble
Nc1ncnc2c1c(-c1ccc(Oc3ccccc3)cc1)nn2[C@@H]1CCCN(C(=O)N2CCN(c3ccc4c(c3)C(=O)N(C3CCC(=O)NC3=O)C4=O)CC2)C1 (some centres not stated),Activity,[1],78.4%
same,Activity,[5],79.7%
Nc1ncnc2c1c(-c1ccc(Oc3ccccc3)cc1)nn2[C@@H]1CCCN(C(=O)c2ccc(CNc3ccc4c(c3)C(=O)N(C3CCC(=O)NC3=O)C4=O)cc2)C1 (some centres not stated),half-life at 1 µM,[6],181 min
same,microsomal CLint at 1 µM,[7],9.83 µL/min/mg
same,Tmax,[8],30 min
same,Activity,[1],18.3%
same,"recovery at 2 h, 10 µM",[9],111%
same,"Papp A→B at 2 h, 10 µM",[10],0.016 ×10⁻⁶ cm/s
same,half-life at 1 µM,[11],141 min
same,"Papp B→A at 2 h, 10 µM",[12],0.01 ×10⁻⁶ cm/s
same,Activity,[2],Active
same,solubility,[3],Soluble
same,Activity,[13],20.7%
same,Vd,[14],0.998 L/kg
same,half-life at 1 µM,[15],307 min
same,microsomal CLint at 1 µM,[16],5.45 µL/min/mg
same,solubility,[4],Soluble
same,"recovery at 2 h, 10 µM",[17],116%
same,bioavailability,[18],4.78%
same,microsomal CLint at 1 µM,[19],4.52 µL/min/mg
same,AUC(0-t) at 24 h,[20],2810 ng·h/mL
same,clearance,[21],11.8 mL/min/kg
same,half-life,[22],31.2 min
same,half-life at 1 µM,[23],136 min
same,half-life at 1 µM,[24],254 min
same,microsomal CLint at 1 µM,[25],10.2 µL/min/mg
same,microsomal CLint at 1 µM,[26],7.66 µL/min/mg
same,AUC(0-t) at 24 h,[27],336 ng·h/mL
same,half-life,[28],58.8 min
same,Cmax,[29],252 ng/mL
Nc1ncnc2c1c(-c1ccc(Oc3ccccc3)cc1)nn2C1CCN(C2CN(C3CN(c4ccc5c(c4)C(=O)N(C4CCC(=O)NC4=O)C5=O)C3)C2)CC1 (configuration not stated),solubility,[3],Insoluble
same,solubility,[4],Insoluble
Nc1ncnc2c1c(-c1ccc(Oc3ccccc3)cc1)nn2[C@@H]1CCCN(C(=O)Nc2ccc3c(c2)C(=O)N(C2CCC(=O)NC2=O)C3=O)C1 (some centres not stated),Activity,[30],100%
CC(C)NCC(O)COc1ccc(CC(N)=O)cc1 (configuration not stated) [ATENOLOL],"recovery at 2 h, 10 µM",[9],94.4%
same,"recovery at 2 h, 10 µM",[17],99.5%
Nc1ncnc2c1c(-c1ccc(Oc3ccccc3)cc1)nn2[C@@H]1CCCN(C(=O)Cc2ccc(Nc3ccc4c(c3)CN(C3CCC(=O)NC3=O)C4=O)cc2)C1 (some centres not stated),half-life at 1 µM,[6],14.6 min
same,microsomal CLint at 1 µM,[7],96.2 µL/min/mg
same,Tmax,[8],30 min
same,"recovery at 2 h, 10 µM",[9],107%
same,"Papp A→B at 2 h, 10 µM",[10],0.001 ×10⁻⁶ cm/s
same,half-life at 1 µM,[11],14.4 min
same,"Papp B→A at 2 h, 10 µM",[12],0.071 ×10⁻⁶ cm/s
same,Vd,[14],2.31 L/kg
same,half-life at 1 µM,[15],10 min
same,microsomal CLint at 1 µM,[16],60.3 µL/min/mg
same,"recovery at 2 h, 10 µM",[17],101%
same,bioavailability,[18],2.23%
same,microsomal CLint at 1 µM,[19],139 µL/min/mg
same,AUC(0-t) at 24 h,[20],6400 ng·h/mL
same,clearance,[21],5.17 mL/min/kg
same,half-life,[22],68.4 min
same,half-life at 1 µM,[23],12.1 min
same,half-life at 1 µM,[24],23 min
same,microsomal CLint at 1 µM,[25],115 µL/min/mg
same,microsomal CLint at 1 µM,[26],95 µL/min/mg
same,AUC(0-t) at 24 h,[27],357 ng·h/mL
same,half-life,[28],309 min
same,Cmax,[29],364 ng/mL
